Measured values taken from ChEMBL document CHEMBL4130383, “Hydroxy-substituted trans-cinnamoyl derivatives as multifunctional tools in the context of Alzheimer's disease” (Eur J Med Chem, 2017).
Activity calls are given as the source filed them. The rule behind the calls is not given here.

Legend:
[1] = target: T1, Amyloid-beta precursor protein (Homo sapiens, UniProt P05067); assay: Inhibition of self-induced amyloid beta (1 to 42) (unknown origin) aggregation by thioflavin T-based fluorometric assay
Outline: (§1)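 HFIP-pretreated Aβ42 stock at 500 μM in CH3CN/0.3 mM Na2CO3/250 mM NaOH, diluted to 50 μM in 10 mM phosphate buffer pH 8.0 with 10 mM NaCl. Incubated at 30 °C with or without inhibitor at 50 μM (1:1 ratio); inhibitor blanks included. ThT fluorescence gave % inhibition. IC50 from concentrations giving 20–80% inhibition.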

[2] = target: T1, Amyloid-beta precursor protein; assay: Inhibition of self-induced amyloid beta (1 to 42) (unknown origin) aggregation at 50 uM by thioflavin T-based fluorometric assay relative to control; outline: as §1
[3] = Antioxidant activity assessed as inhibition of auto-oxidation of cumene initiated by AIMN in PhCl at 30 degC relative to ethyl ferulate; type: functional; details: for inhibition: dose or concentration not given here
Outline: (§2)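 Oxygen-uptake measurement in a two-channel differential pressure apparatus. Air-saturated cumene (3.6 M) in chlorobenzene (1:1 v/v) with AIBN 0.05 M as thermal initiator, equilibrated against a reference solution holding excess 2,2,5,7,8-pentamethyl-6-chromanol. Antioxidant injected once O2 consumption was constant. k_inh fitted from the uninhibited and inhibited O2-consumption slopes.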

[4] = target: T2, Glycogen synthase kinase-3 beta (Homo sapiens, UniProt P49841); assay: Inhibition of GSK3beta (unknown origin) at 50 uM using GSM substrate after 30 mins by Kinase-Glo reagent based luminescence assay relative to control
Outline: (§3)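 Buffer: 50 mM HEPES, 1 mM EDTA, 1 mM EGTA, 15 mM Mg acetate, pH 7.5. Enzyme 20 ng per well, GSM substrate 25 μM, ATP 1 μM, DMSO ≤1%. Incubated 30 min at 30 °C, then stopped with Kinase-Glo; luminescence read after 10 min. Activity normalised between no-inhibitor and […] total-inhibition controls. Single-point screen at 50 μM; IC50 by linear regression. Mean of two experiments, each in duplicate.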
Target sequence in this assay (P49841 whole entry, looked up): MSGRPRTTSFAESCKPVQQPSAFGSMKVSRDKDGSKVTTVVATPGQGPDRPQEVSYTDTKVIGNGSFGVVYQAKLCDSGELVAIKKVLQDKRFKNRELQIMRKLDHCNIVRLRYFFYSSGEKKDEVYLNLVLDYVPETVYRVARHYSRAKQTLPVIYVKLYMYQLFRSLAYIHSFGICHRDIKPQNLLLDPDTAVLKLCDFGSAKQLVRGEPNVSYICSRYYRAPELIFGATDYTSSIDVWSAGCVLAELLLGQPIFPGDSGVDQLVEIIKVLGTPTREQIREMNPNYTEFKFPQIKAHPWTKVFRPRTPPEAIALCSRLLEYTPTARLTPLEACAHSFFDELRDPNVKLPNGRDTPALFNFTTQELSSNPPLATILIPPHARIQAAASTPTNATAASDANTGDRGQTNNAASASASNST

[5] = target: T3, Protein-glutamine gamma-glutamyltransferase (Homo sapiens, UniProt P21980); assay: Inhibition recombinant human TG2 using N-CbzGlu(gamma-p-nitrophenylester)Gly as substrate after 10 mins
T3 sequence (P21980 whole entry): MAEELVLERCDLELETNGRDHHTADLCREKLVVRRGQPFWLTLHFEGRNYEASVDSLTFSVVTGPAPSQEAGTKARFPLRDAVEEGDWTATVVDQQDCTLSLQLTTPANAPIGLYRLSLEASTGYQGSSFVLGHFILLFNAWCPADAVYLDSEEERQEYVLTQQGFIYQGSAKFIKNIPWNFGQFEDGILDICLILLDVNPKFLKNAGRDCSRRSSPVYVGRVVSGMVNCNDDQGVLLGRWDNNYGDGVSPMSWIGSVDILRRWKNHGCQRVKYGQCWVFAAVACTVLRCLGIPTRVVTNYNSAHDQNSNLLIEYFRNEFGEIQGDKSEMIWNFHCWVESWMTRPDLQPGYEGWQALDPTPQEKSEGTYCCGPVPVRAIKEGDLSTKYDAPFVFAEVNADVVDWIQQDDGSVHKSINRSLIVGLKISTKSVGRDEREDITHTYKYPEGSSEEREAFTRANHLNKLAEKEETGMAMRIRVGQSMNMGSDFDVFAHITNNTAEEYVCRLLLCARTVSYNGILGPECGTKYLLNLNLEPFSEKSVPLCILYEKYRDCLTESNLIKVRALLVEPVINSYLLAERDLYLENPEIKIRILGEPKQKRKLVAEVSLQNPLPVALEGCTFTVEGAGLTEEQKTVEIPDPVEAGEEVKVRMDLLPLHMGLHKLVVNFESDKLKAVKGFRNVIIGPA

[6] = Antioxidant activity assessed as inhibition rate constant for auto-oxidation of cumene initiated by AIMN in PhCl at 30 degC; type: functional; outline: as §2
[7] = Pro-oxidant activity in water assessed as auto-oxidation initiated by Cu+/Cu2+ couple in presence of H2O2; type: toxicity; details: buffer
[8] = Metal chelating activity assessed as compound-Cu2+ complex formation at 7.5 uM in presence of 0.5 to 2 equiv of Cu2+ by UV-Visible differential spectroscopic method
Outline: (§4)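 Stock solutions: 1 mM ligand and 1 mM CuCl2 in methanol, N2-purged. Fixed ligand (5–15 μM) titrated with CuCl2 up to 3 equivalents, deoxygenated, scanned 200–600 nm at room temperature in a 10 mm quartz cuvette against methanol. Ligand-only and metal-only spectra subtracted to give differential spectra, followed at 460 and 374 nm.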

Cortical neurone [9] = assay: Neuroprotective activity against glutamate-induced oxidative stress in Sprague-Dawley rat primary cortical neurons assessed as reduction in cell death at 12.5 to 50 uM after 24 hrs by MTT assay; type: functional, cell-based; details: prague-Dawley
Outline: (§5)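 Immature E17 primary cortical neurons plated at 10^6 cells/ml. At DIV1, rinsed and given increasing compound concentrations, with or without 5 mM glutamate added at the same time. Viability by MTT after 24 h, across three neuronal preparations. Two-way ANOVA with Bonferroni post hoc test.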

[10] = target: Luciferin 4-monooxygenase (Photinus pyralis) (UniProt P08659); assay: Inhibition of firefly luciferase activity up to 3 mM after 30 mins by luminescence assay
Outline: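 Luciferase interference check: the Kinase-Glo luminescence read-out was run without GSK-3β, with compound up to 3 mM.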

[11] = target: T2, Glycogen synthase kinase-3 beta; assay: Inhibition of GSK3beta (unknown origin) using GSM substrate after 30 mins by Kinase-Glo reagent based luminescence assay; outline: as §3
Target sequence in this assay (P49841 whole entry): as the sequence (P49841 whole entry, looked up) above

[12] = target: T1, Amyloid-beta precursor protein; assay: Inhibition of self-induced amyloid beta (1 to 42) (unknown origin) aggregation by thioflavin T-based fluorometric assay relative to control; details: concentration not given here; outline: as §1
[13] = Antioxidant activity in pH 7.4 phosphate buffer assessed as inhibition rate constant for auto-oxidation of THF initiated by AAPH at 30 degC
Cortical neurone [14] = assay: Cytotoxicity against Sprague-Dawley rat primary cortical neurons assessed as reduction in cell viability up to 50 uM after 24 hrs by MTT assay; type: cell-based; outline: as §5
[15] = Metal chelating activity assessed as compound-Cu2+ complex formation at 7.5 uM by UV-Visible differential spectroscopic method; outline: as §4
[16] = Passive permeability of the compound at 100 uM after 6 hrs by PAMPA
[17] = Antioxidant activity assessed as inhibition of auto-oxidation of cumene initiated by AIMN in PhCl at 30 degC relative to caffeic acid; type: functional; outline: as §2

T1 sequence (P05067 whole entry): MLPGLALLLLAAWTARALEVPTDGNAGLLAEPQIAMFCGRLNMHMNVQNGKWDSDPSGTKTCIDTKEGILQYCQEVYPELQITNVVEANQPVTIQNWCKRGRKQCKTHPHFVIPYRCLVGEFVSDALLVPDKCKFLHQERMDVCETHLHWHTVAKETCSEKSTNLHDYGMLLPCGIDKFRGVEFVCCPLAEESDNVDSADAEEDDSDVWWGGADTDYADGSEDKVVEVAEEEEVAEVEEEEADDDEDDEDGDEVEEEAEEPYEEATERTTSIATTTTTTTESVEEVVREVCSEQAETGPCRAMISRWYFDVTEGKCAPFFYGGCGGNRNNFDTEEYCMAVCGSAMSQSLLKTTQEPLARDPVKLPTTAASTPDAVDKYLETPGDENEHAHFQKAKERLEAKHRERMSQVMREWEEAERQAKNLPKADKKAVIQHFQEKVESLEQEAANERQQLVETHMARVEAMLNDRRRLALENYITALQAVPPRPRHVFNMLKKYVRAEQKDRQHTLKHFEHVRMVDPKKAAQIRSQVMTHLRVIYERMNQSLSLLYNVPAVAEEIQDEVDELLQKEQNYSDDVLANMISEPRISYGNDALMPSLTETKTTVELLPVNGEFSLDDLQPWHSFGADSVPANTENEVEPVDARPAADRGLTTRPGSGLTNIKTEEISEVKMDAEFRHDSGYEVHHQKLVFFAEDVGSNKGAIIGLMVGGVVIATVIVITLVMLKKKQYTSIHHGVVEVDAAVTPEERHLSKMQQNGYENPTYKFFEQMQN
Luciferin 4-monooxygenase (Photinus pyralis), sequence (P08659 whole entry): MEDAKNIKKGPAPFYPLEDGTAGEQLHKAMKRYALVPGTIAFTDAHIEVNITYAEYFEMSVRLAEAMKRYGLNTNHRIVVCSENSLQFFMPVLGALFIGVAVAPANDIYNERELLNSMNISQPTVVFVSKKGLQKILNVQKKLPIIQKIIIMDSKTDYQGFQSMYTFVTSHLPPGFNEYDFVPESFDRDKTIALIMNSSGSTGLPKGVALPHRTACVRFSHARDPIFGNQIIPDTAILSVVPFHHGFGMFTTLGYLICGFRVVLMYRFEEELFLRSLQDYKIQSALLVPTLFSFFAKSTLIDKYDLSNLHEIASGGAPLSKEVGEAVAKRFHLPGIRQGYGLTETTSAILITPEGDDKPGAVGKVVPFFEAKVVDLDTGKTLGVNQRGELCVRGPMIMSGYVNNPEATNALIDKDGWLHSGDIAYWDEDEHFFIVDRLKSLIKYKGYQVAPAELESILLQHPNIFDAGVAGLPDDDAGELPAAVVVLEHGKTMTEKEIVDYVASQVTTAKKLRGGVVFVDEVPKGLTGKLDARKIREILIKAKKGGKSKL

Row | Structure (SMILES) | IC50 [1] | inhibition [2] | inhibition [4] | IC50 [5] | K [6] | further results
1 | O=C(O)/C=C/c1cccc(O)c1 | > 100 µM |  |  |  |  | 
2 | CCOc1cc(/C=C/C(=O)c2cccnc2)ccc1O |  | 18.8% | 39.5% | 484 µM | 6.1 ×10³ /M/s | inhibition [3]: 33%
3 | O=C(/C=C/c1ccc(O)c(O)c1)c1cccnc1 | 9 µM | 91.5% | 100% | 1000 µM | 6.8 ×10⁵ /M/s | Activity [7]: Not Active; Activity [8]: Active; fold change (FC) [3]: 150; Activity (Cortical neurone [9]): Active; inhibition [10]: inactive; IC50 [11]: 24.4 µM; inhibition [12]: 20 to 80%; K [13]: 3.2 ×10⁵ /M/s; Activity (Cortical neurone [14]): Non-Toxic; Activity [15]: Active; Papp at 6 h, 100 µM [16]: 5.5 ×10⁻⁶ cm/s; fold change (FC) [17]: > 2
4 | O=C(/C=C/c1cccc(O)c1)c1cccnc1 |  | 5.8% | 43.5% | 266 µM | 1.5 ×10³ /M/s | Papp at 6 h, 100 µM [16]: 6.5 ×10⁻⁶ cm/s
5 | OCCc1ccc(O)c(O)c1 |  |  |  |  | 8 ×10⁵ /M/s | 
6 | C=CCSC(=O)/C=C/c1ccc(O)c(O)c1 | 12.5 µM |  |  |  |  | 
7 | O=C(O)/C=C/c1ccc(O)c(O)c1 |  |  |  |  | 2.9 ×10⁵ /M/s | 
8 | COc1cc(/C=C/C(=O)c2cccnc2)ccc1O |  | 17.5% | 37.2% | 688 µM | 7.1 ×10³ /M/s | inhibition [3]: 54%; Papp at 6 h, 100 µM [16]: 9.9 ×10⁻⁶ cm/s
9 | CCOC(=O)/C=C/c1ccc(O)c(OC)c1 |  |  | 21.4% |  | 4.6 ×10³ /M/s | 
10 | O=c1c(O)c(-c2ccc(O)c(O)c2)oc2cc(O)cc(O)c12 |  |  |  |  | 5 ×10⁵ /M/s | 
11 | COc1cc(/C=C/C(=O)O)ccc1O [FERULATE] | > 100 µM |  |  |  |  | 
12 | O=C(/C=C/c1ccc(O)cc1)c1cccnc1 |  | 21.5% | 25.2% | > 2000 µM | 5.7 ×10³ /M/s | 
